# GASC1 inh: KDM4C (human) demethylase inhibition; GST-KDM4C 2-372, H3K9me3 peptide, LANCE TR-FRET; inhibition, % at 12.5 µM; 96,000 compounds, 0.15% hits; AID 720574;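 active means mean replicate inhibition above about 25%, with at least 55% of replicates also reaching it, limit read from the data, passing the limit was not always enough; inconclusive means only one of those two conditions met; inactive means neither condition met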
# Target sequence (Q9H3R0 2-372 limits assumed): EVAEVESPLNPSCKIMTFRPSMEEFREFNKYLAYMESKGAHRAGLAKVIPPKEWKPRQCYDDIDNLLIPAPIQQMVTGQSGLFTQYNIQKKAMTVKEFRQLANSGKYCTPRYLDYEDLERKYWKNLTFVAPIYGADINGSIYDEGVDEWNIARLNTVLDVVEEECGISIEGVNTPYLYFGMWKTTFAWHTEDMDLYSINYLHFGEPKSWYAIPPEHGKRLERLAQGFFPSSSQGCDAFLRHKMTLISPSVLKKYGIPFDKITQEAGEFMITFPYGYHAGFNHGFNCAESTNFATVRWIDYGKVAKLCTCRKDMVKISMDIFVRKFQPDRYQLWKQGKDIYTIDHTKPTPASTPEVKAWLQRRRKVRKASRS
#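 Compound: one test concentration per compound; Material: GST-GASC-1 enzyme fragment 2-372; Amount: GASC-1 enzyme at 10 nM final in reaction; Also added: H3K9me3 peptide substrate, Fe(II), 2-oxoglutarate; Technique: LANCE TR-FRET; Times: 30 min demethylation and 1 h detection at room temperature.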
# IDH1 R132H inh: IDH1 R132H (human) inhibition | inhibition, % at 10 µM | AID 624101 | 70,000 compounds, 0.18% hits | IDH1 R132H reductase, diaphorase/resazurin fluorescence, 60 min; in the data active means inhibition above about 34%; inconclusive means no clear call, values can overlap the other calls; inactive means below about 11%;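 further: 0% = DMSO and 100% = no enzyme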
# T cruzi growth-1: T. cruzi proliferation inhibition; 77,000 compounds, 5.9% hits; inhibition, % at 8.34 µM; AID 624255; T. cruzi beta-gal in NIH3T3, GalScreen luminescence, 90 h;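 active means mean inhibition above about 93%, with at least 55% of replicates each passing it, limit read from the data, passing the limit was not always enough; inconclusive means only one of those two conditions holds; inactive means neither condition holds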
# Pf Dd2 inh: blocks growth of Plasmodium falciparum Dd2 parasites | P. falciparum Dd2 growth, SYBR Green, 72 h; hits give low values | activity change, % at 10 µM | 94,000 compounds, 2.3% hits; in the data active means activity change below about -80%; inconclusive means no clear call, values can overlap the other calls
# T cruzi growth-2: Trypanosoma cruzi proliferation inhibition. inhibition, % at 8.35 µM. T. cruzi beta-gal in NIH3T3, GalScreen luminescence, 90 h. shares compounds with T cruzi growth-1. 5,600 compounds, 72% hits;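 active means mean replicate inhibition above about 95% and at least 55% of replicates individually reaching it, limit read from the data; inconclusive means only one of the two criteria is met; inactive means neither criterion is met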
# T cruzi growth-3: inhibitors of T. cruzi proliferation. shares compounds with T cruzi growth-1. T. cruzi beta-gal in NIH3T3, GalScreen luminescence, 90 h. inhibition, % at 2.09 µM. 5,600 compounds, 21% hits. AID 651740;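 active means mean inhibition above about 95%, with at least 55% of replicates also reaching it, limit read from the data; inconclusive means meets just one of the two conditions; inactive means meets neither condition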;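 further: plate controls were neutral control median for no effect and positive control median for full effect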
# NIH3T3 tox: NIH/3T3 (mouse) viability loss | shares compounds with T cruzi growth-1 | NIH/3T3 viability, CellTiter-Glo ATP luminescence, 90 h | cytotoxicity (signal decrease), % at 8.35 µM | 5,600 compounds, 14% hits;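 active means mean signal decrease across replicates above about 35% based on untreated-well scatter, with enough replicates individually passing, limit read from the data; inconclusive means no rule stated though some were filed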;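 further: 0% = median of neutral control wells and 100% = median of positive control wells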
# NIH3T3 tox 2: NIH/3T3 (mouse) viability loss; shares compounds with T cruzi growth-1; NIH/3T3 viability, CellTiter-Glo ATP luminescence, 90 h; inhibition, % at 24.9 µM; 5,600 compounds, 56% hits;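 active means mean loss of cell viability signal at or above a set limit, and enough replicates individually reaching it; inconclusive means meets only the mean limit or only the replicate share; inactive means meets neither condition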;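 further: 0% = median of neutral control wells and 100% = median of positive control wells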
# Active calls of the source: *; ? = inconclusive; . = no result given; ! = a repeat was not active. In the library only some 5.8% were active in any assay of this set; here they are far more common.
SMILES,GASC1 inh,IDH1 R132H inh,T cruzi growth-1,Pf Dd2 inh,T cruzi growth-2,T cruzi growth-3,NIH3T3 tox,NIH3T3 tox 2
CN(C)CC#Cc1ccc([C@@H]2[C@H](CO)N3CCCCN(C(=O)Nc4ccccc4F)C[C@@H]23)cc1,3.5,.,101.5*,-40.1,?,92.7,-8.0,39.3*
C[C@@H]1CCCCO[C@@H](CN(C)C(=O)Nc2ccc(C(F)(F)F)cc2)[C@@H](C)CN([C@@H](C)CO)C(=O)c2cc(N(C)C)ccc2O1,-1.3,4.9,99.7*,20.2,111.2*,38.5,-3.5,-24.7
COc1ccc(OC(C)c2nc(-c3ccccn3)no2)cc1 (stereo unspecified),.,-0.6,.,.,.,.,.,.
C[C@@H]1CCCCO[C@H](CN(C)C(=O)Nc2ccc(C(F)(F)F)cc2)[C@@H](C)CN([C@H](C)CO)C(=O)c2cc(NC(=O)c3ccncc3)ccc2O1,.,.,46.3,-26.4,.,.,.,.
C[C@H](CO)N1C[C@H](C)[C@H](CN(C)C(=O)Nc2ccc(F)cc2)Oc2c(NC(=O)CCCCCC(=O)Nc3ccccc3N)cccc2C1=O,-0.8,0.3,.,-77.6,.,.,.,.
CN(C)Cc1cn(CC[C@@H]2CC[C@H](NS(=O)(=O)c3ccccc3)[C@H](CO)O2)nn1,0.4,0.0,.,.,.,.,.,.
COc1cccc(S(=O)(=O)N[C@@H]2CC[C@H](CCn3cc(-c4ccccn4)nn3)O[C@H]2CO)c1,-1.3,-0.7,-9.6,-24.7,.,.,.,.
C[C@H](CO)N1C[C@H](C)[C@H](CN(C)C(=O)Nc2ccc(F)cc2)Oc2cc(/C=C/c3ccccc3)ccc2S1(=O)=O,.,-0.9,122.4*,-78.5,99.1*,105.1*,11.6,36.5*
OC[C@@H]1Nc2ccc(-c3ccc(F)cc3)cc2[C@H]2[C@@H]1CCN2Cc1ccc(F)cc1,0.2,.,44.5,-67.7,.,.,.,.
C[C@H]1CN([C@@H](C)CO)C(=O)c2cc(/C=C/c3ccccc3)cnc2O[C@H]1CN(C)Cc1ccccc1F,-1.2,0.2,115.6*,-47.9,103.9*,95.0,18.4,41.1*
C[C@H](CO)N1C[C@H](C)[C@@H](CN(C)Cc2cncnc2)Oc2cc(/C=C/c3ccccc3)ccc2S1(=O)=O,-4.2,-0.4,121.3*,-51.9,98.2*,101.9*,40.6*,80.9*
C[C@@H]1CN([C@H](C)CO)C(=O)Cc2cc(NS(=O)(=O)c3ccc(F)cc3)ccc2O[C@H]1CN(C)Cc1ccc(Cl)c(Cl)c1,0.6,0.3,70.7,10.4,.,.,.,.
Cc1noc(C)c1S(=O)(=O)Nc1ccc2c(c1)CC(=O)N([C@@H](C)CO)C[C@@H](C)[C@H](CN(C)Cc1ccc(Cl)c(Cl)c1)O2,-1.0,1.2,-43.5,-22.9,.,.,.,.
CO[C@H]1CN(C)C(=O)c2ccc(NC(=O)Nc3c(C)noc3C)cc2OC[C@H](C)NC[C@@H]1C,0.1,.,.,3.8,.,.,.,.
C[C@H](CO)N1C[C@H](C)[C@H](CN(C)Cc2cccnc2)Oc2ncc(C3=CCCCC3)cc2C1=O,0.6,0.0,6.4,9.3,.,.,.,.
C[C@@H]1CN([C@H](C)CO)C(=O)c2cc(N(C)C)ccc2O[C@H]1CN(C)Cc1ccc(C(=O)Nc2ccccc2N)cc1,2.2,.,94.6,-34.2,.,.,.,.
Cc1ccc(S(=O)(=O)N[C@H]2C=C[C@H](CC(=O)N3CCC(Cc4ccccc4)CC3)O[C@H]2CO)cc1,-0.9,-0.2,124.9*,-19.3,102.8*,-4.5,-1.4,8.5
C[C@H](CO)N1C[C@H](C)[C@@H](CN(C)C(=O)Nc2ccc(F)cc2)OCCCC[C@H](C)Oc2ccc(NS(=O)(=O)c3ccc(Cl)cc3)cc2C1=O,0.1,.,.,-41.2,.,.,.,.
N#C[C@H]1[C@@H](c2ccc(-c3ccccc3F)cc2)[C@@H](CO)N1C(=O)C1CC1,-2.6,-0.1,104.0*,27.4,106.7*,61.6,27.4,?
C[C@H]1CN([C@@H](C)CO)C(=O)c2cc(NC(=O)Nc3ccc4c(c3)OCO4)ccc2O[C@H]1CN(C)Cc1ccc(C(=O)Nc2ccccc2N)cc1,0.7,.,97.9*,-3.3,85.5,78.7,1.6,9.6
N#C[C@@H]1[C@H](c2ccc(C#CCC3CCCC3)cc2)[C@@H](CO)N1C(=O)c1ccccn1,-4.1,.,100.5*,-35.6,98.8*,108.8*,4.9,107.4*
Cc1ccc(S(=O)(=O)Nc2ccc3c(c2)C(=O)N([C@H](C)CO)C[C@@H](C)[C@H](CN(C)C(=O)Nc2ccc(F)cc2)OCCCC[C@H](C)O3)cc1,-1.1,0.0,99.7*,-76.4,106.1*,46.8,-38.0,15.5
CC(C)C#Cc1ccc([C@@H]2[C@@H](CO)N3CCCCN(CC4CC4)C[C@H]23)cc1,0.4,.,108.5*,-58.5,107.7*,73.9,35.6*,89.5*
C[C@@H]1CCCCO[C@@H](CN(C)S(C)(=O)=O)[C@@H](C)CN([C@H](C)CO)C(=O)c2cc(N(C)C)ccc2O1,3.8,.,100.7*!,12.0,3.1,-21.5,-11.5,-11.4
C[C@@H]1CN([C@@H](C)CO)S(=O)(=O)c2ccc(C#CC3CC3)cc2O[C@H]1CN(C)Cc1ccccc1,0.8,0.7,119.8*,-51.5,95.0*,76.4,49.6*,106.3*
SMILES,GASC1 inh,IDH1 R132H inh,T cruzi growth-1,Pf Dd2 inh,T cruzi growth-2,T cruzi growth-3,NIH3T3 tox,NIH3T3 tox 2
C[C@@H]1CN([C@H](C)CO)C(=O)c2cc(/C=C/c3ccccc3)cnc2O[C@H]1CN(C)Cc1ccc2c(c1)OCO2,-0.1,-0.6,121.4*,-62.0,100.2*,?,38.4*,104.3*
Cn1c(SCC(=O)Nc2ccc(Br)cc2Cl)nnc1-c1cccc([N+](=O)[O-])c1,.,0.1,.,.,.,.,.,.
C[C@@H]1CN([C@@H](C)CO)C(=O)CCCn2cc(nn2)CO[C@H]1CN(C)Cc1ccc(Cl)c(Cl)c1,0.6,-2.9,135.1*,8.4,77.2,73.8,-30.0,0.1
COc1ccc(CN(C)C[C@@H]2Oc3ccc(NC(=O)CCN4CCOCC4)cc3C(=O)N([C@@H](C)CO)C[C@@H]2C)cc1,-0.2,0.7,-36.8,-1.8,.,.,.,.
C[C@@H]1CN([C@H](C)CO)C(=O)c2cc(NS(=O)(=O)c3cccs3)ccc2O[C@@H](C)CCCCO[C@H]1CN(C)C(=O)NC1CCCCC1,-0.7,-2.5,25.3,-58.2,.,.,.,.
COc1cccc(S(=O)(=O)N2CCCCN3[C@H](CO)[C@@H](c4ccc(C#CC5CC5)cc4)[C@@H]3C2)c1,-1.2,.,?,2.7,107.3*,100.4*,11.0,22.1
CN(C)CC(=O)Nc1ccc2c(c1)[C@H]1C[C@@H](CC(=O)NCc3ccccn3)O[C@H](CO)[C@H]1O2,0.7,-0.9,.,-4.3,.,.,.,.

# High-throughput results: PubChem BioAssay, Broad Institute
